Measurements reported in ChEMBL document CHEMBL2321836, “Discovery of novel Trypanosoma brucei phosphodiesterase B1 inhibitors by virtual screening against the unliganded TbrPDEB1 crystal structure” (J Med Chem, 2013).

How the values were obtained:
[1] = molecular target: 3',5'-cyclic-AMP phosphodiesterase 4B (Homo sapiens, UniProt Q07343); assay: Inhibition of human full length PDE4B expressed in insect SF21 cells using cAMP as substrate by scintillation proximity assay
Summary of the method: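 Full-length enzyme harvested by sonication of supernatants of overexpressing Sf21 cells. Scintillation proximity assay with 0.5 μM cAMP substrate. Enzyme level set so that <20% of cAMP was consumed. Blanks used denatured protein. Run in at least duplicate. IC50 obtained by a one-site competitive binding fit, with curves assumed to plateau at 100% inhibition.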

[2] = molecular target: T1, Class 1 phosphodiesterase PDEB1 (Trypanosoma brucei, UniProt Q8WQX9); assay: Inhibition of Trypanosoma brucei full length PDEB1 expressed in insect SF21 cells using cAMP as substrate by scintillation proximity assay
T1 sequence (Q8WQX9 whole entry): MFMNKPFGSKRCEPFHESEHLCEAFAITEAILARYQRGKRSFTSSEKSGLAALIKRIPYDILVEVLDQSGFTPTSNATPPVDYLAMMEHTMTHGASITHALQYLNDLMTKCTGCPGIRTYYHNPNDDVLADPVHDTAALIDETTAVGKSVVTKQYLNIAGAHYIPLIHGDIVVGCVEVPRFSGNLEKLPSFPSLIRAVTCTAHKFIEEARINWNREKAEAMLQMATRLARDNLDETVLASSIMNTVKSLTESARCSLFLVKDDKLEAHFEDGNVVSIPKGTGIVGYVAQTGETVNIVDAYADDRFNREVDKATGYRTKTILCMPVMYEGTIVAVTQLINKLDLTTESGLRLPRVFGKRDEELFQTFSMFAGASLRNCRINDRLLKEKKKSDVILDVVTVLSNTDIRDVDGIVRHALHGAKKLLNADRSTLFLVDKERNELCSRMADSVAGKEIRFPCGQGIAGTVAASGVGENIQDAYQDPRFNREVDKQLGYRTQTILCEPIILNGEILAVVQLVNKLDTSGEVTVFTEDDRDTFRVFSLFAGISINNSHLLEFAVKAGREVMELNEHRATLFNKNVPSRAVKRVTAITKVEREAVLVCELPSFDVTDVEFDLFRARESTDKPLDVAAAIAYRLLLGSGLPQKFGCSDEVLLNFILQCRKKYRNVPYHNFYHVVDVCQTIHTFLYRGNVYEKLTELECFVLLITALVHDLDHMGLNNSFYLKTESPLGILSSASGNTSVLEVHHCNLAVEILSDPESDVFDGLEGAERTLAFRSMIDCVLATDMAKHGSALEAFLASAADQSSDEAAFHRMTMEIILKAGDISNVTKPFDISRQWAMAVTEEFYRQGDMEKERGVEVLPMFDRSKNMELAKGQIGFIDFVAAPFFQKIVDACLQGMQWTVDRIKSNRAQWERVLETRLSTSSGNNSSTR
Summary of the method: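 Full-length enzyme harvested by sonication of supernatants of overexpressing Sf21 cells. Scintillation proximity assay with 0.5 μM cAMP substrate. Enzyme level set so that <20% of cAMP was consumed. Blanks used denatured protein. Run in at least duplicate.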

[3] = Selectivity ratio of IC50 for Trypanosoma brucei PDEB1 to IC50 for human PDE4B

3',5'-cyclic-AMP phosphodiesterase 4B, sequence (Q07343 whole entry): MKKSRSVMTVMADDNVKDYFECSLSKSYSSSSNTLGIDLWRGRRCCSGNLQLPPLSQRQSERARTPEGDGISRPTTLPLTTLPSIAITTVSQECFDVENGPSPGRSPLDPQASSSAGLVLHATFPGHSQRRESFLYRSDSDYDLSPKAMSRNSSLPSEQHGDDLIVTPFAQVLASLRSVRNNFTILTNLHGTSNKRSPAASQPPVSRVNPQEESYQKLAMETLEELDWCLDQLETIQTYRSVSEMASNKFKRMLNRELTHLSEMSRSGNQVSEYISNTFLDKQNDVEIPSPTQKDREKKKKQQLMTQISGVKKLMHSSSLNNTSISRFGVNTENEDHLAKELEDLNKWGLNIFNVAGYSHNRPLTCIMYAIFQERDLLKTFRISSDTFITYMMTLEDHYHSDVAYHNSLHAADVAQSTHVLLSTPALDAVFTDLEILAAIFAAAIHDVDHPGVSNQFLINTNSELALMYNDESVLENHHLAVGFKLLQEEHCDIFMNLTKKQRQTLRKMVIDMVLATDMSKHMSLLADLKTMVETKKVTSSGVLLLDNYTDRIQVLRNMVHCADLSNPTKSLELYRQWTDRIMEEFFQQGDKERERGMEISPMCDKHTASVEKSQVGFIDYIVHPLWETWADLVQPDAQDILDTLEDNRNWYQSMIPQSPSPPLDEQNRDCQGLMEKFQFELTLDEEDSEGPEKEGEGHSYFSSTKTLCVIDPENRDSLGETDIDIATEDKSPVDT

IC50 [1]	IC50 [2]	Ratio IC50 [3]	SMILES
68 µM	75 µM	–	O=C(NCc1ccc(Cn2cncn2)cc1)c1ccc2[nH]c3c(c2c1)CCCC3
5 µM	13 µM	–	Cc1cc(SCC(=O)c2ccc(O)c(O)c2)n2nc(C)c(-c3ccccc3)c2n1
14 µM	12 µM	–	O=C(CCCSc1ncnc2sc(-c3ccccc3)cc12)N1CCOCC1
15 µM	54 µM	3.6	O=C(CCc1nc2ccccc2n(CCc2ccccc2)c1=O)N1CCCCC1
16 µM	41 µM	2.6	O=C1c2cccc3cccc(c23)C(=O)N1CCCC(=O)N(Cc1ccco1)C1CC1

SMILES	IC50 [1]	IC50 [2]	Ratio IC50 [3]
CCCn1c(=O)n(C)c(=O)c2c(SCC(=O)c3ccc(Cl)cc3)nc(CC(C)C)nc21	26 µM	10 µM	0.4
